Assay results from ChEMBL document CHEMBL1255501, “Heteroresistance of Cryptococcus gattii to fluconazole” (2010).

How the values were obtained:
[1] = test system: Cryptococcus gattii species complex; test: Antimicrobial activity against Cryptococcus gattii serotype B isolate RAM-002 assessed as concentration required for heteroresistance; assay type: functional, Cryptococcus bacillisporus
[2] = test system: Cryptococcus gattii species complex; test: Antimicrobial activity against Cryptococcus gattii serotype B isolate NIH771 assessed as heteroresistant isolates at 4 ug/ml; assay type: functional, Cryptococcus bacillisporus
Summary of the method: (§1)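 Population analysis: saline cell suspensions (1 × 103 to 4 × 10^3 CFU/ml) plated on plain YPD agar or YPD agar with various fluconazole concentrations; growth recorded after 72 h at 30°C; percentage of resistant subpopulation at each drug level calculated relative to drug-free plate growth.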

[3] = test system: Cryptococcus gattii species complex; test: Antimicrobial activity against Cryptococcus gattii serotype B isolate NIH367 assessed as heteroresistant isolates at 16 ug/ml; assay type: functional, Cryptococcus bacillisporus
Summary of the method: (§2)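 Population analysis: cells suspended in sterile saline at 1 × 10³ to 4 × 10³ CFU/ml and plated on plain YPD agar or YPD agar with various fluconazole concentrations. Plates incubated at 30°C for 72 h. The resistant subpopulation at each concentration is recorded as a percentage of the population.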

[4] = test system: Cryptococcus gattii species complex; test: Antimicrobial activity against Cryptococcus gattii serotype C isolate H0058-1-818 assessed as heteroresistant isolates at 8 ug/ml; assay type: functional, Cryptococcus bacillisporus; summary of the method: as §1
[5] = test system: Cryptococcus gattii species complex; test: Antimicrobial activity against Cryptococcus gattii serotype C isolate NIH139 assessed as concentration required for heteroresistance; assay type: functional, Cryptococcus bacillisporus
[6] = test system: Cryptococcus deuterogattii; test: Antimicrobial activity against Cryptococcus gattii serotype B isolate NIH444 assessed as heteroresistant isolates at 4 ug/ml; assay type: functional, Cryptococcus bacillisporus; summary of the method: as §2
[7] = test system: Cryptococcus gattii species complex; test: Antimicrobial activity against Cryptococcus gattii serotype C isolate NIH18 assessed as heteroresistant isolates at 4 ug/ml; assay type: functional, Cryptococcus bacillisporus; summary of the method: as §1
[8] = test system: Cryptococcus gattii species complex; test: Antimicrobial activity against Cryptococcus gattii serotype C isolate NIH298 assessed as concentration required for heteroresistance; assay type: functional, Cryptococcus bacillisporus
Summary of the method: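 […] on YPD agar at 4 to 128 μg/ml. The lowest drug concentration at which minor resistant subpopulations emerged within the patch was scored as the strain's level of heteroresistance.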

[9] = test system: Cryptococcus gattii species complex; test: Antimicrobial activity against Cryptococcus gattii serotype B isolate RB14 assessed as heteroresistant isolates at 8 ug/ml; assay type: functional, Cryptococcus bacillisporus; summary of the method: as §1
[10] = test system: Cryptococcus gattii species complex; test: Antimicrobial activity against Cryptococcus gattii serotype B isolate RAM-005 assessed as concentration required for heteroresistance; assay type: functional, Cryptococcus bacillisporus
[11] = test system: Cryptococcus gattii species complex; test: Antimicrobial activity against Cryptococcus gattii serotype B isolate NIH184 assessed as heteroresistant isolates at 16 ug/ml; assay type: functional, Cryptococcus bacillisporus; summary of the method: as §2
[12] = test system: Cryptococcus deuterogattii; test: Antimicrobial activity against Cryptococcus gattii serotype B isolate NIH444 assessed as concentration required for heteroresistance; assay type: functional, Cryptococcus bacillisporus
Summary of the method: (§3)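 Fluconazole spot test: 10-fold serial dilutions of each single-colony-purified strain spotted on YPD agar alone and YPD agar with fluconazole at 4 to 128 μg/ml. The level of heteroresistance to fluconazole (LHF) is the lowest drug concentration at which minor resistant subpopulations emerge within the spot.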

[13] = test system: Cryptococcus gattii species complex; test: Antimicrobial activity against Cryptococcus gattii serotype C isolate NIH178 assessed as concentration required for heteroresistance; assay type: functional, Cryptococcus bacillisporus
[14] = test system: Cryptococcus gattii species complex; test: Antimicrobial activity against Cryptococcus gattii serotype B isolate NIH412 assessed as concentration required for heteroresistance; assay type: functional, Cryptococcus bacillisporus; summary of the method: as §3
[15] = test system: Cryptococcus bacillisporus; test: Antimicrobial activity against Cryptococcus gattii serotype C isolate NIH191 assessed as heteroresistant isolates at 8 ug/ml; assay type: functional
Summary of the method: (§4)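 Cell suspensions of 1 × 10^3 to 4 × 10^3 CFU/ml were made in sterile saline and plated on plain YPD agar or YPD agar with various fluconazole concentrations. Plates were incubated at 30°C for 72 h, and the percentage of resistant subpopulation emerging was recorded.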

[16] = test system: Cryptococcus gattii species complex; test: Antimicrobial activity against Cryptococcus gattii serotype B isolate NIH754 assessed as heteroresistant isolates at 2 ug/ml; assay type: functional, Cryptococcus bacillisporus; summary of the method: as §2
[17] = test system: Cryptococcus gattii species complex; test: Antimicrobial activity against Cryptococcus gattii serotype B isolate RB-14 assessed as concentration required for heteroresistance; assay type: functional, Cryptococcus bacillisporus
[18] = test system: Cryptococcus gattii species complex; test: Antimicrobial activity against Cryptococcus gattii serotype B isolate NIH190 assessed as heteroresistant isolates at 4 ug/ml; assay type: functional, Cryptococcus bacillisporus; summary of the method: as §2
[19] = test system: Cryptococcus bacillisporus; test: Antimicrobial activity against Cryptococcus gattii serotype C isolate NIH191 assessed as heteroresistant isolates at 4 ug/ml; assay type: functional; summary of the method: as §1
[20] = test system: Cryptococcus gattii species complex; test: Antimicrobial activity against Cryptococcus gattii serotype C isolate H0058-1-2023 assessed as concentration required for heteroresistance; assay type: functional, Cryptococcus bacillisporus
[21] = test system: Cryptococcus gattii species complex; test: Antimicrobial activity against Cryptococcus gattii serotype B isolate NIH771 assessed as concentration required for heteroresistance; assay type: functional, Cryptococcus bacillisporus; summary of the method: as §3
[22] = test system: Cryptococcus gattii species complex; test: Antimicrobial activity against Cryptococcus gattii serotype C isolate H0058-1-2086 assessed as concentration required for heteroresistance; assay type: functional, Cryptococcus bacillisporus
[23] = test system: Cryptococcus gattii species complex; test: Antimicrobial activity against Cryptococcus gattii serotype B isolate NIH184 assessed as heteroresistant isolates at 4 ug/ml; assay type: functional, Cryptococcus bacillisporus; summary of the method: as §2
[24] = test system: Cryptococcus gattii species complex; test: Antimicrobial activity against Cryptococcus gattii serotype C isolate NIH298 assessed as heteroresistant isolates at 8 ug/ml; assay type: functional, Cryptococcus bacillisporus; summary of the method: as §4
[25] = test system: Cryptococcus gattii species complex; test: Antimicrobial activity against Cryptococcus gattii serotype B isolate RB-17 assessed as concentration required for heteroresistance; assay type: functional, Cryptococcus bacillisporus
[26] = test system: Cryptococcus gattii species complex; test: Antimicrobial activity against Cryptococcus gattii serotype C isolate NIH298 assessed as heteroresistant isolates at 2 ug/ml; assay type: functional, Cryptococcus bacillisporus; summary of the method: as §4
[27] = test system: Cryptococcus gattii species complex; test: Antimicrobial activity against Cryptococcus gattii serotype B isolate B5788 assessed as concentration required for heteroresistance; assay type: functional, Cryptococcus bacillisporus; summary of the method: as §3
[28] = test system: Cryptococcus gattii species complex; test: Antimicrobial activity against Cryptococcus gattii serotype C isolate H0058-1-2023 assessed as heteroresistant isolates at 2 ug/ml; assay type: functional, Cryptococcus bacillisporus; summary of the method: as §1
[29] = test system: Cryptococcus gattii species complex; test: Antimicrobial activity against Cryptococcus gattii serotype C isolate H0058-1-1941 assessed as heteroresistant isolates at 8 ug/ml; assay type: functional, Cryptococcus bacillisporus; summary of the method: as §1
[30] = test system: Cryptococcus gattii species complex; test: Antimicrobial activity against Cryptococcus gattii serotype C isolate NIH187 assessed as concentration required for heteroresistance; assay type: functional, Cryptococcus bacillisporus
[31] = test system: Cryptococcus gattii species complex; test: Antimicrobial activity against Cryptococcus gattii serotype B isolate VPB572-058 assessed as heteroresistant isolates at 16 ug/ml; assay type: functional, Cryptococcus bacillisporus; summary of the method: as §1
[32] = test system: Cryptococcus gattii species complex; test: Antimicrobial activity against Cryptococcus gattii serotype C isolate NIH113 assessed as heteroresistant isolates at 8 ug/ml; assay type: functional, Cryptococcus bacillisporus; summary of the method: as §1
[33] = test system: Cryptococcus bacillisporus; test: Antimicrobial activity against Cryptococcus gattii serotype C isolate NIH191 assessed as heteroresistant isolates at 32 ug/ml; assay type: functional; summary of the method: as §1
[34] = test system: Cryptococcus gattii species complex; test: Antimicrobial activity against Cryptococcus gattii serotype B isolate NIH535 assessed as concentration required for heteroresistance; assay type: functional, Cryptococcus bacillisporus; summary of the method: as §3
[35] = test system: Cryptococcus gattii species complex; test: Antimicrobial activity against Cryptococcus gattii serotype B isolate B5765 assessed as heteroresistant isolates at 4 ug/ml; assay type: functional, Cryptococcus bacillisporus; summary of the method: as §2
[36] = test system: Cryptococcus gattii species complex; test: Antimicrobial activity against Cryptococcus gattii serotype B isolate NIH409 assessed as concentration required for heteroresistance; assay type: functional, Cryptococcus bacillisporus; summary of the method: as §3
[37] = test system: Cryptococcus gattii species complex; test: Antimicrobial activity against Cryptococcus gattii serotype B isolate NIH184 assessed as concentration required for heteroresistance; assay type: functional, Cryptococcus bacillisporus; summary of the method: as §3
[38] = test system: Cryptococcus bacillisporus; test: Antimicrobial activity against Cryptococcus gattii serotype C isolate NIH191 assessed as heteroresistant isolates at 2 ug/ml; assay type: functional; summary of the method: as §1
[39] = test system: Cryptococcus gattii species complex; test: Antimicrobial activity against Cryptococcus gattii serotype C isolate NIH34 assessed as heteroresistant isolates at 16 ug/ml; assay type: functional, Cryptococcus bacillisporus; summary of the method: as §4
[40] = test system: Cryptococcus gattii species complex; test: Antimicrobial activity against Cryptococcus gattii serotype B isolate NIH189 assessed as heteroresistant isolates at 2 ug/ml; assay type: functional, Cryptococcus bacillisporus; summary of the method: as §2
[41] = test system: Cryptococcus gattii species complex; test: Antimicrobial activity against Cryptococcus gattii serotype C isolate H0058-1-1686 assessed as heteroresistant isolates at 16 ug/ml; assay type: functional, Cryptococcus bacillisporus; summary of the method: as §1
[42] = test system: Cryptococcus gattii species complex; test: Antimicrobial activity against Cryptococcus gattii serotype B isolate NIH200 assessed as concentration required for heteroresistance; assay type: functional, Cryptococcus bacillisporus; summary of the method: as §3
[43] = test system: Cryptococcus gattii species complex; test: Antimicrobial activity against Cryptococcus gattii serotype B isolate B5765 assessed as heteroresistant isolates at 8 ug/ml; assay type: functional, Cryptococcus bacillisporus; summary of the method: as §2

Q: `OC(Cn1cncn1)(Cn1cncn1)c1ccc(F)cc1F` [FLUCONAZOLE] was tested. Which Activity [1] did it give?
A: Its Activity is 32 µg/mL.

Q: What about the Activity [2] of the same compound?
A: The Activity was 100%.

Q: What about the Activity [3] of the same compound?
A: Its Activity is 9%.

Q: What about the Activity [4] of the same compound?
A: Its Activity is 100%.

Q: What about the Activity [5] of the same compound?
A: Its Activity is 32 µg/mL.

Q: What about the Activity [6] of the same compound?
A: The Activity was 100%.

Q: And the Activity [7]?
A: Its Activity is 100%.

Q: And the Activity [8]?
A: The Activity was 32 µg/mL.

Q: And the Activity [9]?
A: The Activity was 100%.

Q: What about the Activity [10] of the same compound?
A: The Activity was 32 µg/mL.

Q: What about the Activity [11] of the same compound?
A: The Activity was 35%.

Q: What about the Activity [12] of the same compound?
A: Its Activity is 32 µg/mL.

Q: And the Activity [13]?
A: Its Activity is 32 µg/mL.

Q: And the Activity [14]?
A: The Activity was 4 µg/mL.

Q: What about the Activity [15] of the same compound?
A: The Activity was 100%.

Q: What about the Activity [16] of the same compound?
A: The Activity was 100%.

Q: What about the Activity [17] of the same compound?
A: Its Activity is 32 µg/mL.

Q: What about the Activity [18] of the same compound?
A: The Activity was 100%.

Q: And the Activity [19]?
A: The Activity was 100%.

Q: And the Activity [20]?
A: Its Activity is 32 µg/mL.

Q: And the Activity [21]?
A: Its Activity is 32 µg/mL.

Q: What about the Activity [22] of the same compound?
A: Its Activity is 32 µg/mL.

Q: And the Activity [23]?
A: The Activity was 100%.

Q: And the Activity [24]?
A: Its Activity is 100%.

Q: What about the Activity [25] of the same compound?
A: The Activity was 32 µg/mL.

Q: And the Activity [26]?
A: Its Activity is 100%.

Q: What about the Activity [27] of the same compound?
A: Its Activity is 8 µg/mL.

Q: And the Activity [28]?
A: The Activity was 100%.

Q: What about the Activity [29] of the same compound?
A: The Activity was 100%.

Q: What about the Activity [30] of the same compound?
A: The Activity was 32 µg/mL.

Q: What about the Activity [31] of the same compound?
A: The Activity was 100%.

Q: What about the Activity [32] of the same compound?
A: The Activity was 100%.

Q: And the Activity [33]?
A: The Activity was 20%.

Q: And the Activity [34]?
A: Its Activity is 4 µg/mL.

Q: And the Activity [35]?
A: The Activity was 100%.

Q: And the Activity [36]?
A: The Activity was 32 µg/mL.

Q: And the Activity [37]?
A: Its Activity is 16 µg/mL.

Q: And the Activity [38]?
A: Its Activity is 100%.

Q: What about the Activity [39] of the same compound?
A: Its Activity is 0.22%.

Q: And the Activity [40]?
A: The Activity was 100%.

Q: And the Activity [41]?
A: Its Activity is 100%.

Q: What about the Activity [42] of the same compound?
A: Its Activity is 4 µg/mL.

Q: And the Activity [43]?
A: Its Activity is 100%.
